Results on one compound are retold here after ChEMBL document CHEMBL1140884, “Oligodeoxyribonucleotide-based antagonists for Toll-like receptors 7 and 9” (2009).

The test system of assay [1] is Mus musculus. Kind of assay: Inhibition of 5'-TCTGACRTTCT-X-TCTTRCAGTCT-3'-induced IL12 production in C57BL/6 mouse at 10 mg/kg, sc. Details: dose 10 mg/kg. The class given is functional, organism-based. Summed up:
(§1)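 C57BL/6 mice received antagonist or control 10 mg/kg sc, either with TLR9 agonist 0.25 mg/kg sc or up to 48 h before it. Serum IL-12 was measured 2 h after agonist. Two or three independent experiments; mean ± SEM, Student's t test versus PBS.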

For assay [2], the target named is T1, Toll-like receptor 9 (Mus musculus) (UniProt Q9EQU3).
T1 sequence (whole entry): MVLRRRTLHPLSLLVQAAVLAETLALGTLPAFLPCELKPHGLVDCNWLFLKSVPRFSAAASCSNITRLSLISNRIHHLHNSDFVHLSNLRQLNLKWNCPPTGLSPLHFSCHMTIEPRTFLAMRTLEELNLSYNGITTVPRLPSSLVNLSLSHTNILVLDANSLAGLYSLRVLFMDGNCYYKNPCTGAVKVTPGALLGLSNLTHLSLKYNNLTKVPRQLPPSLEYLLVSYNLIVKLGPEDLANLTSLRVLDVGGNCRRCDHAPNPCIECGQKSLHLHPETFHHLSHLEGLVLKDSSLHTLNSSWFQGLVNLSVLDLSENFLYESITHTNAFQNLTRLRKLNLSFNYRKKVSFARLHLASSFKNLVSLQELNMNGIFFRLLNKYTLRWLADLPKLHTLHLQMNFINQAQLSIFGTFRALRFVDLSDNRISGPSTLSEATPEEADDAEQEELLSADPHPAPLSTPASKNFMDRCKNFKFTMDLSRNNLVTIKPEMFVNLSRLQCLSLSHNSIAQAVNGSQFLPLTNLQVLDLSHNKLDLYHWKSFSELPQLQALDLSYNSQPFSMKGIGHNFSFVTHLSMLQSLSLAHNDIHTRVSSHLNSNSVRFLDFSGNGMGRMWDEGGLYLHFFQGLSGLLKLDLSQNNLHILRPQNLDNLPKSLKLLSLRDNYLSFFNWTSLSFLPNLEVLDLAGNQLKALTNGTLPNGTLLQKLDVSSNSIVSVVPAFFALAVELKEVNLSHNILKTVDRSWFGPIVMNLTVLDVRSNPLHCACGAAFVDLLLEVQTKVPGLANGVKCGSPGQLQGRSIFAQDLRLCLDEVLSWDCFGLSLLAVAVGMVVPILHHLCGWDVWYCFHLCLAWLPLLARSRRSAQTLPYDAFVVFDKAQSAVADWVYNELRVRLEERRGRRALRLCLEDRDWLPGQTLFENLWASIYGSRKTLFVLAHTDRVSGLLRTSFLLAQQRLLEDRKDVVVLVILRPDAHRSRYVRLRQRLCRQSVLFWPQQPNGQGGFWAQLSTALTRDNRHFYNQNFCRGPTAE
Put plainly: Antagonist activity at TLR9 in mouse J774 cells assessed as inhibition of 5'-TCTGACRTTCT-X-TCTTRCAGTCT-3'-induced NF-kappaB activation pretreated for 1 hr. The class given is functional, cell-based. Summed up: (§2)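 J774 cells at 5×10^6 cells/well were preincubated with antagonist for 1 h. Agonist was then added: TLR9 agonist 1 µg/mL, an RNA-based TLR7/8 agonist, or LPS 100 ng/mL. Antagonist was used at 5–40 µg/mL or at the indicated agonist ratios. Nuclear extracts were taken 1 h after agonist and analysed by EMSA.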

The test system of assay [3] is Mus musculus. Kind of assay: Inhibition of 5'-UGCUGUUCUG-X-GUCUUGUCGU-5'-induced IL12 production in C57BL/6 mouse treated 72 hrs before induction at 10 mg/kg, sc. The following applies: C57BL/6, sc, route subcutaneous. The class given is functional. In short, it runs like this: (§3)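 Female C57BL/6 mice, 6-8 weeks, n = 3, given antagonist 10 mg/kg sc in the right flank. After 72 h, agonist given sc in the left flank: TLR7/8 RNA agonist at 50 mg/kg or TLR9 agonist at 0.25 mg/kg. Serum collected 2 h after agonist by retro-orbital bleeding; cytokines/chemokines by mouse 20-plex Luminex bead assay.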

The target in assay [4] is T1, Toll-like receptor 9 (Mus musculus). Kind of assay: Antagonist activity at TLR9 in mouse J774 cells assessed as inhibition of 5'-TCTGACRTTCT-X-TCTTRCAGTCT-3'-induced NF-kappaB activation pretreated for 1 hr in presence of increasing levels of 5'-TCTGACRTTCT-X-TCTTRCAGTCT-3'. The class given is functional, cell-based. In short, it runs like this: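 Reversibility test: J774 cells were stimulated with varying doses of TLR9 agonist, with or without a fixed 10 µg/mL antagonist, for 1 h. Nuclear extracts were analysed for NF-κB by EMSA.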

The test system of assay [5] is Mus musculus. Kind of assay: Inhibition of 5'-UGCUGUUCUG-X-GUCUUGUCGU-5'-induced MIG production in C57BL/6 mouse treated 72 hrs before induction at 10 mg/kg, sc. The class given is functional. To be noted: C57BL/6, sc, route subcutaneous. In short, it runs like this:
as §3

Assay [6] addresses T1, Toll-like receptor 9 (Mus musculus). Kind of assay: Agonist activity at mouse TLR9 expressed in HEK293 cells assessed as activation of NF-kappaB at 10 ug/mL by SEAP reporter gene assay. The format is functional, cell-based. Summed up:
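HEK293 cells stably expressing mouse TLR9 were transiently transfected with a SEAP reporter for 6 h. Compounds were added at 10 µg/mL for 18 h. SEAP was read with Quanti-Blue substrate and expressed as fold change in NF-κB activity.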
(Reporter assays use an easily measured gene product as a stand-in for the process of interest.)

The target is the same in assay [7]. Kind of assay: Antagonist activity at TLR9 in mouse J774 cells assessed as inhibition of LPS-induced NF-kappaB activation treated 1 hr before LPS induction. The format is functional, cell-based. In short, it runs like this: as §2
Assay [8] relates to Mus musculus. Kind of assay: Inhibition of 5'-UGCUGUUCUG-X-GUCUUGUCGU-5'-induced KC production in C57BL/6 mouse treated 72 hrs before induction at 10 mg/kg, sc. The class given is functional. To be noted: C57BL/6, sc, route subcutaneous. Summed up:
as §3

Assay [9] deals with Mus musculus. Put plainly: Inhibition of 5'-TCTGACRTTCT-X-TCTTRCAGTCT-3'-induced IL12 production in C57BL/6 mouse pretreated before up to 48 hrs of induction at 10 mg/kg, sc. The format is functional, organism-based. Details: dose 10 mg/kg. In short, it runs like this: as §1
Another assay relates to B. Kind of assay: Inhibition of 5'-TCTGTCRTTCT-X-TCTTRCTGTCT-5'-induced IL6 secretion in MRL/lpr mouse splenic B cells after 24 hrs by ELISA. The format is functional, cell-based. In short, it runs like this: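 Splenic B cells from MRL/lpr mice, purified by B-cell isolation kit (>95% B220+), cultured at 5×10^5 cells/200 μL in RPMI-1640 with 10% FBS and penicillin/streptomycin; stimulated with 1 μg/mL TLR9 agonist with or without antagonist at 0.3, 1 or 3 μg/mL, or antagonist 3 μg/mL alone. Supernatants taken at 24 h; IL-6 by sandwich ELISA.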
In general terms: In an ELISA, binding on a coated surface is turned into a signal by an enzyme label.

Assay [10] concerns Mus musculus. Kind of assay: Inhibition of 5'-TCTGACRTTCT-X-TCTTRCAGTCT-3'-induced IL10 production in C57BL/6 mouse treated 72 hrs before induction at 10 mg/kg, sc. The class given is functional. The following applies: C57BL/6, sc, route subcutaneous. Summed up:
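Female C57BL/6 mice (n=3) received antagonist 10 mg/kg sc in the right flank. After 72 h, TLR9 agonist 0.25 mg/kg sc was given in the left flank. Serum was taken 2 h after agonist and cytokines/chemokines were measured by Luminex multiplex assay. Representative of at least three experiments.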

For assay [11], the system named is Mus musculus. Kind of assay: Inhibition of 5'-UGCUGUUCUG-X-GUCUUGUCGU-5'-induced IP10 production in C57BL/6 mouse treated 72 hrs before induction at 10 mg/kg, sc. The format is functional. The following applies: C57BL/6, sc, route subcutaneous. In short, it runs like this:
as §3

In assay [12] the target is T1, Toll-like receptor 9 (Mus musculus). Kind of assay: Antagonist activity at TLR9 in mouse J774 cells assessed as inhibition of 5'-TCTGACRTTCT-X-TCTTRCAGTCT-3'-induced NF-kappaB activation. The class given is functional, cell-based. Summed up:
as §2

The source made the active and inactive calls. No cut-off for these calls is given here.

A word on the inhibition in vivo: it is the drop in the measured response relative to a control, in per cent. Read a high inhibition in vivo as a response far below the control. Consider `CO[C@@H]1[C@H](OP(=O)(S)OC[C@H]2O[C@@H](n3ccc(N)nc3=O)C[C@@H]2OP(=O)(S)OC[C@H]2O[C@@H](n3ccc4c(=O)[nH]c(N)nc43)C[C@@H]2OP(=O)(S)OC[C@H]2O[C@@H](n3cc(C)c(=O)[nH]c3=O)C[C@@H]2OP(=O)(S)OC[C@H]2O[C@@H](n3cc(C)c(=O)[nH]c3=O)C[C@@H]2OP(=O)(S)OC[C@H]2O[C@@H](n3ccc(N)nc3=O)C[C@@H]2OP(=O)(S)OC[C@H]2O[C@@H](n3cc(C)c(=O)[nH]c3=O)C[C@@H]2OP(=O)(S)OC[C@H]2O[C@@H](n3ccc(N)nc3=O)C[C@@H]2OP(=O)(S)OC[C@H]2O[C@@H](n3cc(C)c(=O)[nH]c3=O)C[C@@H]2OP(=O)(S)OC[C@H]2O[C@@H](n3cnc4c(=O)[nH]c(N)nc43)C[C@@H]2OP(=O)(S)OC[C@H]2O[C@@H](n3cc(C)c(=O)[nH]c3=O)C[C@@H]2O)[C@@H](COP(=O)(S)O[C@H]2[C@@H](OC)[C@H](n3cnc4c(=O)[nH]c(N)nc43)O[C@@H]2COP(=O)(S)O[C@H]2C[C@H](n3cc(C)c(=O)[nH]c3=O)O[C@@H]2COP(=O)(S)O[C@H]2C[C@H](n3ccc(N)nc3=O)O[C@@H]2COP(=O)(S)O[C@H]2C[C@H](n3cc(C)c(=O)[nH]c3=O)O[C@@H]2COP(=O)(S)O[C@H]2C[C@H](n3cnc4c(N)ncnc43)O[C@@H]2COP(=O)(S)O[C@H]2C[C@H](n3cc(C)c(=O)[nH]c3=O)O[C@@H]2COP(=O)(S)O[C@@H]2C[C@@H](n3ccc(N)nc3=O)O[C@H]2CO)O[C@H]1n1cnc2c(N)ncnc21` (stereo partly drawn), for which the outcome (in the assay with Mus musculus [1]; with Mus musculus [9]; in assay [12]) was Active. Besides, the Activity entry (in assay [2]; with B) was “Dose-dependent effect” each time. Further, the inhibition in vivo at 10 mg/kg with Mus musculus [3], in the assay on Mus musculus [5], in the assay with Mus musculus [8], in the assay with Mus musculus [10] and in the assay on Mus musculus [11] was not below 50% in each case. Also, the outcome in [4], in [6] and in [7] was inactive.
